Laboratory results taken from PMC6136352 (Journal of Enzyme Inhibition and Medicinal Chemistry, 2018).

Assays:
KG1a cells = test: MTT cytotoxicity assay, KG1a; format: cell-based, human; conditions: for IC50: Homo sapiens, KG-1a, 72 h, read-out: IC50 KG1a
In short: (§1)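 Exponentially growing leukaemia lines were seeded at 1 × 10⁴ cells/well in supplemented RPMI 1640. After 24 h, test compounds were added over a concentration range for 72 h, with adriamycin as positive control. MTT (5 mg/ml stock) was added for 4 h. Plates were spun at 2000 rpm for 20 min, the supernatant replaced by DMSO, and absorbance read at 570 nm. IC50 was fitted; each value is the mean of three independent experiments.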

HL-60 cells = test: MTT cytotoxicity assay, HL-60; format: cell-based; conditions: Homo sapiens, HL-60, 72 h, read-out: IC50 HL-60
In short: as §1

[1] = cited from earlier work
[2] = cited from earlier work; remark: listed apart in the source

Row | SMILES | IC50 (KG1a cells) [nM] | drop of activity against KG1a than that against HL-60 (KG1a cells; ratio of IC50 values) [folds] | IC50 (HL-60 cells) [nM] | solubility [1] | stability in acidic and basic conditions [2]
1 | COc1cccc2c1C(=O)c1c(O)c3c(c(O)c1C2=O)C[C@@](O)(C(=O)CO)C[C@@H]3O[C@H]1C[C@H](N)[C@H](O)[C@H](C)O1 [ADR, adriamycin] | 750 ± 50 | 34 | 22 ± 5 |  | 
2 | C=C1C(=O)O[C@H]2[C@H]1CC/C(C)=C/CC[C@@]1(C)O[C@@H]21 [PTL, Parthenolide] | 6100 ± 1800 |  | 3800 ± 1200 | poor solubility | instability in both acidic and basic conditions
